Laboratory results from ChEMBL document CHEMBL3124762, “De-novo designed library of benzoylureas as inhibitors of BCL-XL: synthesis, structural and biochemical characterization” (J Med Chem, 2014).

What was measured:
[1] = Inhibition of binding of biotinylated mouse BIM BH3-26mer peptide to GST-tagged mouse BCL-Xl delta C25 mutant by AlphaScreen/[…] assay
Method in brief: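 Bead-based AlphaScreen competition: compounds titrated by serial dilution from 150 µM against GST-BCL-XL ΔC25 (0.6 nM final) and biotinylated BIM BH3 26-mer (5.0 nM final). Anti-GST acceptor and streptavidin donor beads at 15 µg/mL each. Protein/acceptor and peptide/donor pairs pre-incubated 30 min. Compound plus protein complex 30 min, then peptide complex 4 h at room temperature. 1% DMSO final. IC50 from at least two separate experiments.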

[2] = target: T1, Bcl-2-like protein 1 (Homo sapiens, UniProt Q07817); assay: Direct binding affinity to free Bcl-XL (unknown origin) assessed as […] measured for 60 secs by surface plasmon resonance
T1 sequence (Q07817 whole entry): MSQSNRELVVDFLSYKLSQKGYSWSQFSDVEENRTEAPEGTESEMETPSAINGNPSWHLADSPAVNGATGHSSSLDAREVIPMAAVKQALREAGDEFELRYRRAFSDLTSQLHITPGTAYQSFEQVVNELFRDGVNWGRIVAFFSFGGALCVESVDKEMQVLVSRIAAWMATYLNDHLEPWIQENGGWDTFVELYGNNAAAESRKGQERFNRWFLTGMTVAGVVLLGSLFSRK
Method in brief: (§1)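 Biacore S51 direct binding. GST-BCL-XL captured on an amine-coupled anti-GST antibody surface (about 1200 RU), in phosphate buffer pH 7.4 with 150 mM NaCl, 1 mM EDTA, 0.03% Tween 20 and 5% DMSO. Each cycle, 30 nM wt-BIM 26-mer pre-blocks the groove on the reference spot. Double referencing, 4–6% DMSO solvent correction, 1:1 fit with mass transport; Kd = kd/ka.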

[3] = target: T1, Bcl-2-like protein 1; assay: Direct binding affinity to Bcl-XL (unknown origin) pre-saturated with 26-mer-wt-Bim assessed as dissociation constant measured for 120 secs by surface plasmon resonance; method in brief: as §1
[4] = Inhibition of binding of wild type mBIMBH3 peptide to human Bcl-XL delta C24 mutant by surface plasmon resonance competition experiment
Method in brief: (§2)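 Solution competition SPR: recombinant pro-survival protein (10 nM) incubated 2 h with compound (25–0.024 µM) in HEPES 10 mM, 150 mM NaCl, 3.4 mM EDTA, 0.005% Tween 20, pH 7.4. Mixture then injected over CM5 chip bearing immobilized wild-type mBIMBH3 26-mer, with inert mutant mBIMBH3 surface as reference. IC50 is the mean of three independent experiments ± SEM.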

[5] = target: Bcl-2-like protein 2 (Homo sapiens, UniProt Q92843, A128E/C29S); assay: Inhibition of binding of wild type mBIMBH3 peptide to human Bcl-W delta C29 (C29S/A128E) mutant by surface plasmon resonance competition experiment; method in brief: as §2
Sequence of Bcl-2-like protein 2 (Q92843 2-193 C29S/A128E limits assumed): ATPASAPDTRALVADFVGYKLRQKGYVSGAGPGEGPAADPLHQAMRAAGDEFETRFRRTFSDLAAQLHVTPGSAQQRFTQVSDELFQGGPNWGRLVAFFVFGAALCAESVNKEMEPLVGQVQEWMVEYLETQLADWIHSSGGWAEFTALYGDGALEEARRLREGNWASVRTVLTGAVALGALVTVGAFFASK

[6] = target: Bcl-2-related protein A1 (Mus musculus) (UniProt Q07440); assay: Inhibition of binding of wild type mBIMBH3 peptide to mouse Bcl-2-related protein A1 by surface plasmon resonance competition experiment
Sequence of Bcl-2-related protein A1 (Mus musculus) (Q07440 whole entry, looked up): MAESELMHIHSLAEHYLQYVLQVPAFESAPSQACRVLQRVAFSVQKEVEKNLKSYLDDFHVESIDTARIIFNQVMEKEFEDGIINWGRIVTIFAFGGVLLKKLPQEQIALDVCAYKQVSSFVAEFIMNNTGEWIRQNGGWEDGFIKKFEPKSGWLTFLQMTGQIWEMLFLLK

[7] = Inhibition of binding of wild type mBIMBH3 peptide to human Bcl-2 delta C22 mutant by surface plasmon resonance competition experiment; method in brief: as §2
[8] = Inhibition of binding of wild type mBIMBH3 peptide to human/mouse chimeric MCL1 by surface plasmon resonance competition experiment; method in brief: as §2

Compound	IC50 [1] [µM]	also measured
CCCN(C(=O)N[C@@H](CSCC(C)C)C(=O)O)C(=O)c1cccc(C#Cc2ccccc2)c1	15	
CCCN(C(=O)N[C@@H](CSCc1ccccc1)C(=O)O)C(=O)c1cccc(/C=C/c2ccccc2)c1	141	
CCCN(C(=O)N[C@@H](CSCC(C)C)C(=O)O)C(=O)c1cccc(C#Cc2cccc(C)c2)c1	51	
CCCN(C(=O)N[C@@H](CSCC(C)C)C(=O)O)C(=O)c1cccc(C#Cc2ccc(Oc3ccccc3)cc2)c1	> 150	
CCCN(C(=O)NC)C(=O)c1cccc(-c2ccccc2)c1	> 150	
CCCN(C(=O)N[C@@H](CSCc1ccc(Br)cc1)C(=O)O)C(=O)c1cccc(C#Cc2ccc(F)cc2F)c1	13	Kd [2]: 6.9 µM; Kd [3]: 4 µM
CCCN(C(=O)N[C@@H](Cc1ccc(O)cc1)C(=O)O)C(=O)c1cccc(-c2ccccc2)c1	> 150	
CCCN(C(=O)N[C@@H](CSCC(C)C)C(=O)O)C(=O)c1cccc(C#Cc2cccnc2)c1	> 150	
CCCN(C(=O)N[C@@H](CSCC(C)C)C(=O)O)C(=O)c1cccc(C#Cc2ccc(C)cc2)c1	50	
CCCN(C(=O)N[C@@H](CSCC(C)C)C(=O)O)C(=O)c1cccc(C#Cc2ccccc2C)c1	57	
CCCN(C(=O)N[C@@H](CSCC(C)C)C(=O)O)C(=O)c1cccc(C#Cc2ccc(F)cc2F)c1	22	IC50 [4]: 4.4 µM; Kd [2]: 4.9 µM; Kd [3]: 2.1 µM; IC50 [5]: > 25 µM; IC50 [6]: > 25 µM; IC50 [7]: > 25 µM; IC50 [8]: > 25 µM
CCCN(C(=O)N[C@@H](CSCC(C)C)C(=O)O)C(=O)c1cccc(C#Cc2ccc(C(C)(C)C)cc2)c1	> 150	
CCCN(C(=O)N[C@@H](CSC(C)C)C(=O)O)C(=O)c1cccc(C#Cc2ccccc2)c1	33	
O=C(NS(=O)(=O)c1ccc(NCCSc2ccccc2)c([N+](=O)[O-])c1)c1ccc(-c2ccc(F)cc2)cc1		IC50 [4]: 0.196 µM; IC50 [5]: > 25 µM; IC50 [6]: 14.2 µM; IC50 [7]: 14.7 µM; IC50 [8]: 22 µM
CCCN(C(=O)N[C@@H](CSCc1ccc(OC)cc1)C(=O)O)C(=O)c1cccc(C#Cc2ccccc2)c1	21	
CCCN(C(=O)N[C@@H](CSCCc1ccccc1)C(=O)O)C(=O)c1cccc(C#Cc2ccccc2)c1	21	
CCCN(C(=O)N[C@@H](CSCC(C)C)C(=O)O)C(=O)c1cccc(C#Cc2ccc(F)cc2)c1	9	
CCCN(C(=O)N[C@@H](CC(C)C)C(=O)O)C(=O)c1cccc(-c2ccccc2)c1	> 150	
CCCN(C(=O)N[C@@H](CSCC(C)C)C(=O)O)C(=O)c1cccc(C#Cc2cccc(F)c2)c1	69	
CCCN(C(=O)NCCSCc1ccccc1)C(=O)c1cccc(-c2ccccc2)c1	> 150	
CCCN(C(=O)N[C@@H](CSc1ccccc1)C(=O)O)C(=O)c1cccc(C#Cc2ccccc2)c1	25	
CCCN(C(=O)N[C@@H](CSCc1ccccc1)C(=O)O)C(=O)c1cccc(C#Cc2ccccc2)c1	35	
CCCN(C(=O)N[C@@H](Cc1c[nH]c2ccccc12)C(=O)O)C(=O)c1cccc(-c2ccccc2)c1	108	
CCCN(C(=O)N[C@@H](CSCC(C)C)C(=O)O)C(=O)c1cccc(C#Cc2ccncc2)c1	> 150	
CCCSC[C@H](NC(=O)N(CCC)C(=O)c1cccc(C#Cc2ccccc2)c1)C(=O)O	21	
CCCN(C(=O)N[C@@H](CSCC(C)C)C(=O)O)C(=O)c1cccc(C#Cc2ccccc2F)c1	39	
CCCN(C(=O)N[C@@H](CSCC1CCCCC1)C(=O)O)C(=O)c1cccc(C#Cc2ccccc2)c1	42	
CCCN(C(=O)N[C@@H](CSCCCc1ccccc1)C(=O)O)C(=O)c1cccc(C#Cc2ccccc2)c1	73	
CCCN(C(=O)N[C@@H](CSCc1ccccc1-c1ccccc1)C(=O)O)C(=O)c1cccc(C#Cc2ccccc2)c1	146	

More lines, main results first:

IC50 [1] [µM]	Compound	also measured
> 150	CC(C)N(C(=O)N[C@@H](CSCc1ccccc1)C(=O)O)C(=O)c1cccc(-c2ccccc2)c1	
> 150	CCCN(C(=O)N[C@@H](CSCc1ccccc1)C(=O)OC)C(=O)c1cccc(-c2ccccc2)c1	
62	CCCN(C(=O)N[C@@H](CSCc1ccccc1)C(=O)O)C(=O)c1cccc(-c2cccc3ccccc23)c1	
102	CCCN(C(=O)N[C@@H](CSCc1ccccc1)C(=O)O)C(=O)c1cccc(-c2ccccc2Cl)c1	
138	CCCCN(C(=O)N[C@@H](CSCc1ccccc1)C(=O)O)C(=O)c1cccc(-c2ccccc2)c1	
86	CCCN(C(=O)N[C@@H](CSCc1ccccc1)C(=O)O)C(=O)c1cccc(-c2ccc(Cl)cc2)c1	
> 150	CCCN(C(=O)N[C@@H](CSCc1ccccc1)C(N)=O)C(=O)c1cccc(-c2ccccc2)c1	
> 150	CCCN(C(=O)N[C@@H](CSCc1ccccc1)C(=O)O)C(=O)c1cccc(-c2ccc(OC)cc2)c1	
> 150	O=C(O)[C@H](CSCc1ccccc1)NC(=O)N(Cc1ccccc1)C(=O)c1cccc(-c2ccccc2)c1	
> 150	CCCN(C(=O)N[C@@H](Cc1ccccc1)C(=O)O)C(=O)c1cccc(-c2ccccc2)c1	
77	CCCN(C(=O)N[C@@H](CSCc1ccccc1)C(=O)O)C(=O)c1cccc(-c2ccc(C)cc2)c1	
> 150	CCCN(C(=O)N[C@@H](CCc1ccccc1)C(=O)O)C(=O)c1cccc(-c2ccccc2)c1	
109	CCCN(C(=O)N[C@@H](CSCc1ccccc1)C(=O)O)C(=O)c1cccc(-c2ccccc2)c1	
55	CCCN(C(=O)N[C@@H](CSCc1ccccc1)C(=O)O)C(=O)c1cccc(CCc2ccccc2)c1	
63	CCCN(C(=O)N[C@@H](CSCc1ccccc1)C(=O)O)C(=O)c1cccc(-c2ccc3ccccc3c2)c1	
> 150	Cc1ccc(CN(C(=O)N[C@@H](CSCc2ccccc2)C(=O)O)C(=O)c2cccc(-c3ccccc3)c2)cc1	
128	CCN(C(=O)N[C@@H](CSCc1ccccc1)C(=O)O)C(=O)c1cccc(-c2ccccc2)c1	
78	CCCN(C(=O)N[C@@H](CSCc1ccccc1)C(=O)O)C(=O)c1cccc(-c2ccc(Cl)c(Cl)c2)c1	
> 150	CCCN(C(=O)N[C@@H](Cc1ccc2ccccc2c1)C(=O)O)C(=O)c1cccc(-c2ccccc2)c1	
> 150	CCC(C)N(C(=O)N[C@@H](CSCc1ccccc1)C(=O)O)C(=O)c1cccc(-c2ccccc2)c1 (some centres undefined)	
> 150	CCCN(C(=O)N[C@@H](CSCc1ccccc1)C(=O)O)C(=O)c1cccc(Cc2ccccc2)c1	
125	CCCN(C(=O)N[C@@H](CSCc1ccccc1)C(=O)O)C(=O)c1cccc(-c2ccc(F)cc2)c1	
